From ChEMBL document CHEMBL1275435, “A naturally occurring proline-to-alanine amino acid change in Fks1p in Candida parapsilosis, Candida orthopsilosis, and Candida metapsilosis accounts for reduced echinocandin susceptibility” (Antimicrob Agents Chemother, 2008)
Converted amounts (≈) assume the structure as drawn. *1 amine or outer side, *2 acyl side, *3 side chain or, on linkers, in order; H or OH if unused. Where a SMILES comes first, the peptide text is derived from it. Bridges are numbered along the chain shown (N, C = ends). [ ]: non-standard residue; d: D form. The star is where a group is joined. hTyr(3S-OH,4S-OH,3'-OSO3H) = N[C@H](C(=O)O)[C@H](O)[C@@H](O)c1ccc(O)c(OS(=O)(=O)O)c1; Orn(4R-OH,5R-OH) = O=C([C@H](C[C@@H](O)[C@@H](O)N[*:3])N[*:1])[*:2]; Pro(3S-OH,4S-Me) = C[C@H]1CN[C@H](C(=O)O)[C@H]1O; X1 = CCCCCOc1ccc(-c2cc(-c3ccc(C(=O)*)cc3)no2)cc1; Gln(3R-OH) = NC(=O)C[C@@H](O)[C@H](N)C(=O)O; Hyp = O=C(O)[C@@H]1C[C@@H](O)CN1

Assays:
Saccharomyces cerevisiae [1] = test: Antifungal activity against FKS1 deficient Saccharomyces cerevisiae BY4742 by CLSI method; format: functional
[2] = Inhibition of Candida parapsilosis ATCC 22019 glucan synthase by assessed as [3H]UDPG incorporation
Summary of the method: (§1)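 Cells were grown with vigorous shaking at 30°C to early stationary phase in YPD. Membrane GS was partially purified by product entrapment, using 10-fold more cells for low-activity strains. The polymerization assay was started by adding GS, with drug serially diluted from 0.01 to 10,000 ng/ml. Reactions ran 60 min at 25°C and were stopped on ice. IC50 came from sigmoidal variable-slope fits, as arithmetic means ± SD of three repetitions on three days.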

Candida albicans [3] = test: Antifungal activity against Candida albicans M122 by CLSI method; format: functional
Candida metapsilosis [4] = test: Antifungal activity against Candida metapsilosis 960161 by CLSI method; format: functional; settings: Lodderomyces metapsilosis
[5] = Inhibition of Candida orthopsilosis H10 glucan synthase assessed as [3H]UDPG incorporation; summary of the method: as §1
Candida albicans [6] = test: Antifungal activity against Candida albicans Sc5314 by CLSI method; format: functional
[7] = Inhibition of Candida albicans M122 glucan synthase assessed as [3H]UDPG incorporation; summary of the method: as §1
Candida metapsilosis [8] = test: Antifungal activity against Candida metapsilosis am-2006-0113 by CLSI method; format: functional; settings: Lodderomyces metapsilosis
Saccharomyces cerevisiae [9] = test: Antifungal activity against Saccharomyces cerevisiae BY4742-FKS1P649A mutant by CLSI method; format: functional
Summary of the method: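 Broth microdilution following CLSI M27-A2, run in YPD broth (1% yeast extract, 2% Bacto peptone, 2% dextrose). MICs are geometric means of at least three repetitions on three separate days.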

Candida orthopsilosis [10] = test: Antifungal activity against Candida orthopsilosis 981224 by CLSI method; format: functional; settings: Lodderomyces orthopsilosis
[11] = Inhibition of Saccharomyces cerevisiae BY4742-FKS1P649A mutant glucan synthase assessed as [3H]UDPG incorporation; summary of the method: as §1
Candida parapsilosis [12] = test: Antifungal activity against Candida parapsilosis H4 by CLSI method; format: functional; settings: Lodderomyces parapsilosis
[13] = Inhibition of Saccharomyces cerevisiae BY4742 glucan synthase assessed as [3H]UDPG incorporation; summary of the method: as §1
[14] = Inhibition of Candida glabrata ATCC 90030 glucan synthase assessed as [3H]UDPG incorporation; parameters: species or system Nakaseomyces glabratus; summary of the method: as §1
[15] = Inhibition of Candida albicans ATCC 90028 glucan synthase assessed as [3H]UDPG incorporation; summary of the method: as §1
[16] = Inhibition of Candida parapsilosis H4 glucan synthase assessed as [3H]UDPG incorporation; summary of the method: as §1
[17] = Inhibition of Candida metapsilosis am-2006-0113 glucan synthase assessed as [3H]UDPG incorporation; summary of the method: as §1
Nakaseomyces glabratus [18] = test: Antifungal activity against Candida glabrata T51916 by CLSI method; format: functional
[19] = Inhibition of Candida orthopsilosis 981224 glucan synthase assessed as [3H]UDPG incorporation; summary of the method: as §1
Nakaseomyces glabratus [20] = test: Antifungal activity against Candida glabrata ATCC 90030 by CLSI method; format: functional
[21] = Inhibition of Candida metapsilosis 960161 glucan synthase assessed as [3H]UDPG incorporation; summary of the method: as §1
[22] = Inhibition of Candida albicans ATCC 36082 glucan synthase assessed as [3H]UDPG incorporation; summary of the method: as §1
[23] = Inhibition of Candida parapsilosis H5 glucan synthase assessed as [3H]UDPG incorporation; summary of the method: as §1
Saccharomyces cerevisiae [24] = test: Antifungal activity against Saccharomyces cerevisiae BY4742 by CLSI method; format: functional
Candida parapsilosis [25] = test: Antifungal activity against Candida parapsilosis H5 by CLSI method; format: functional; settings: Lodderomyces parapsilosis
Candida orthopsilosis [26] = test: Antifungal activity against Candida orthopsilosis H10 by CLSI method; format: functional; settings: Lodderomyces orthopsilosis
Candida parapsilosis [27] = test: Antifungal activity against Candida parapsilosis ATCC 22019 by CLSI method; format: functional; settings: Lodderomyces parapsilosis
[28] = Inhibition of Candida albicans Sc5314 glucan synthase assessed as [3H]UDPG incorporation; summary of the method: as §1
[29] = Inhibition of Candida glabrata T51916 glucan synthase assessed as [3H]UDPG incorporation; parameters: species or system Nakaseomyces glabratus; summary of the method: as §1
Candida albicans [30] = test: Antifungal activity against Candida albicans ATCC 90028 by CLSI method; format: functional
Candida albicans [31] = test: Antifungal activity against Candida albicans ATCC 36082 by CLSI method; format: functional

Compound `CCCCCOc1ccc(-c2cc(-c3ccc(C(=O)N[C@H]4C[C@@H](O)[C@@H](O)NC(=O)[C@@H]5[C@@H](O)[C@@H](C)CN5C(=O)[C@H]([C@H](O)CC(N)=O)NC(=O)[C@H]([C@H](O)[C@@H](O)c5ccc(O)c(OS(=O)(=O)O)c5)NC(=O)[C@@H]5C[C@@H](O)CN5C(=O)[C@H]([C@@H](C)O)NC4=O)cc3)no2)cc1` [MICAFUNGIN] (X1-[Orn(4R-OH,5R-OH)]T[Hyp][hTyr(3S-OH,4S-OH,3'-OSO3H)][Gln(3R-OH)][Pro(3S-OH,4S-Me)]; lactam 1-C) has an MIC (Saccharomyces cerevisiae [1]) of 0.015 µg/mL (≈ 0.0118 µM), an IC50 [2] of 245.27 ng/mL (≈ 0.193 µM) and a Ki [2] of 476 ng/mL (≈ 0.375 µM). The MIC (Candida albicans [3]) was 0.25 µg/mL (≈ 0.197 µM), the MIC (Candida metapsilosis [4]) was 1.59 µg/mL (≈ 1.25 µM) and the IC50 [5] was 152.7 ng/mL (≈ 0.12 µM). It also gave a Ki [5] of 177.5 ng/mL (≈ 0.14 µM), an MIC (Candida albicans [6]) of 0.05 µg/mL (≈ 0.0394 µM) and an IC50 [7] of 943.1 ng/mL (≈ 0.742 µM). For the same compound, the Ki [7] was 2590 ng/mL (≈ 2.04 µM), the MIC (Candida metapsilosis [8]) was 1.59 µg/mL (≈ 1.25 µM) and the MIC (Saccharomyces cerevisiae [9]) was 0.5 µg/mL (≈ 0.394 µM). For the same compound, the MIC (Candida orthopsilosis [10]) was 1.26 µg/mL (≈ 0.992 µM), the IC50 [11] was 5199 ng/mL (≈ 4.09 µM) and the Ki [11] was 5706.5 ng/mL (≈ 4.49 µM). The MIC (Candida parapsilosis [12]) was 1.12 µg/mL (≈ 0.882 µM), the IC50 [13] was 159.45 ng/mL (≈ 0.126 µM) and the Ki [13] was 179.01 ng/mL (≈ 0.141 µM). It also gave an IC50 [14] of 0.68 ng/mL (≈ 0.000535 µM), an IC50 [15] of 10.2 ng/mL (≈ 0.00803 µM) and a Ki [15] of 23.5 ng/mL (≈ 0.0185 µM). For the same compound, the IC50 [16] was 340.83 ng/mL (≈ 0.268 µM), the Ki [16] was 486 ng/mL (≈ 0.383 µM) and the IC50 [17] was 70.32 ng/mL (≈ 0.0554 µM). For the same compound, the Ki [17] was 266 ng/mL (≈ 0.209 µM), the MIC (Nakaseomyces glabratus [18]) was 0.4 µg/mL (≈ 0.315 µM) and the IC50 [19] was 77.52 ng/mL (≈ 0.061 µM). It also gave a Ki [19] of 248 ng/mL (≈ 0.195 µM), an MIC (Nakaseomyces glabratus [20]) of 0.06 µg/mL (≈ 0.0472 µM) and an IC50 [21] of 113.73 ng/mL (≈ 0.0895 µM). For the same compound, the Ki [21] was 382.5 ng/mL (≈ 0.301 µM), the IC50 [22] was 18.88 ng/mL (≈ 0.0149 µM) and the Ki [22] was 15.5 ng/mL (≈ 0.0122 µM). It also gave an IC50 [23] of 493.63 ng/mL (≈ 0.389 µM), a Ki [23] of 261 ng/mL (≈ 0.205 µM) and an MIC (Saccharomyces cerevisiae [24]) of 0.03 µg/mL (≈ 0.0236 µM). The MIC (Candida parapsilosis [25]) was 1.26 µg/mL (≈ 0.992 µM), the MIC (Candida orthopsilosis [26]) was 0.63 µg/mL (≈ 0.496 µM) and the MIC (Candida parapsilosis [27]) was 1.6 µg/mL (≈ 1.26 µM). The IC50 [28] was 58.25 ng/mL (≈ 0.0459 µM), the Ki [28] was 27.5 ng/mL (≈ 0.0216 µM) and the IC50 [29] was 112.35 ng/mL (≈ 0.0884 µM). It also gave a Ki [29] of 510 ng/mL (≈ 0.401 µM), an MIC (Candida albicans [30]) of 0.03 µg/mL (≈ 0.0236 µM) and an MIC (Candida albicans [31]) of 0.02 µg/mL (≈ 0.0157 µM).
